According to ChEMBL document CHEMBL1142590, “Triterpenoid saponins from the roots of Pulsatilla koreana” (2005):
Values after ≈ are worked out from the molar mass of the structure shown.

System: A549
Assay: Cytotoxicity against human A549 cells after 48 hrs by SRB assay
Assay type: functional
Conditions: A549, 48 h, read-out: ED50 (the source's name)
Summary of the method: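 A-549 human lung carcinoma cells grown adherent in RPMI-1640 with 5% heat-inactivated FBS, 37 °C, 5% CO2, humidified. Cells seeded in 96-well plates, preincubated 24 h, then exposed to compounds for 48 h. Fixed with cold 10% TCA, stained with 0.4% SRB in 1% acetic acid, OD read at 540 nm. ED50 = 50% growth inhibition; doxorubicin positive control.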

Row | Compound | EC50
1 | C=C(C)[C@@H]1CC[C@]2(C(=O)O)CC[C@]3(C)[C@H](CC[C@@H]4[C@@]5(C)CC[C@H](O[C@@H]6OC[C@H](O[C@@H]7O[C@H](CO)[C@@H](O)[C@H](O)[C@H]7O)[C@H](O)[C@H]6O)[C@@](C)(CO)[C@@H]5CC[C@]43C)[C@@H]12 | > 10 µg/mL
2 | C=C(C)[C@@H]1CC[C@]2(C(=O)O)CC[C@]3(C)[C@H](CC[C@@H]4[C@@]5(C)CC[C@H](O[C@@H]6OC[C@H](O)[C@H](O)[C@H]6O[C@@H]6O[C@@H](C)[C@H](O)[C@@H](O[C@@H]7O[C@H](CO)[C@@H](O)[C@H](O)[C@H]7O)[C@H]6O)C(C)(C)[C@@H]5CC[C@]43C)[C@@H]12 | > 10 µg/mL
3 | C=C(C)[C@@H]1CC[C@]2(C(=O)O)CC[C@]3(C)[C@H](CC[C@@H]4[C@@]5(C)CC[C@H](O[C@@H]6OC[C@H](O)[C@H](O)[C@H]6O[C@@H]6O[C@@H](C)[C@H](O)[C@@H](O[C@@H]7O[C@H](CO)[C@@H](O)[C@H](O)[C@H]7O)[C@H]6O)[C@@](C)(CO)[C@@H]5CC[C@]43C)[C@@H]12 | > 10 µg/mL
4 | C[C@@H]1O[C@@H](O[C@H]2[C@H](O[C@H]3CC[C@@]4(C)[C@@H](CC[C@]5(C)[C@@H]4CC=C4[C@H]6CC(C)(C)CC[C@]6(C(=O)O)CC[C@]45C)[C@]3(C)CO)OC[C@H](O)[C@@H]2O)[C@H](O)[C@H](O)[C@H]1O | 9.6 µg/mL (≈ 12.8 µM)
5 | COc1cccc2c1C(=O)c1c(O)c3c(c(O)c1C2=O)C[C@@](O)(C(=O)CO)C[C@@H]3O[C@H]1C[C@H](N)[C@H](O)[C@H](C)O1 [DOXORUBICIN] | 0.02 µg/mL (≈ 0.0368 µM)
6 | C[C@@H]1O[C@@H](O[C@H]2[C@H](O[C@H]3CC[C@@]4(C)[C@@H](CC[C@]5(C)[C@@H]4CC=C4[C@H]6CC(C)(C)CC[C@]6(C(=O)O)CC[C@]45C)[C@]3(C)CO)OC[C@H](O)[C@@H]2O)[C@H](O)[C@H](O[C@@H]2O[C@H](CO)[C@@H](O[C@@H]3O[C@H](CO)[C@@H](O)[C@H](O)[C@H]3O)[C@H](O)[C@H]2O)[C@H]1O | > 10 µg/mL
7 | C[C@@H]1O[C@@H](O[C@H]2[C@H](O[C@H]3CC[C@]4(C)[C@H]5CC=C6[C@H]7CC(C)(C)CC[C@]7(C(=O)O)CC[C@@]6(C)[C@]5(C)CC[C@H]4C3(C)C)OC[C@H](O[C@@H]3O[C@H](CO)[C@@H](O)[C@H](O)[C@H]3O)[C@@H]2O)[C@H](O)[C@H](O)[C@H]1O | 2.6 µg/mL (≈ 2.9 µM)
8 | C=C(C)[C@@H]1CC[C@]2(C(=O)O)CC[C@]3(C)[C@H](CC[C@@H]4[C@@]5(C)CC[C@H](O[C@@H]6OC[C@H](O[C@@H]7O[C@H](CO)[C@@H](O)[C@H](O)[C@H]7O)[C@H](O)[C@H]6O[C@@H]6O[C@@H](C)[C@H](O)[C@@H](O)[C@H]6O)[C@@](C)(CO)[C@@H]5CC[C@]43C)[C@@H]12 | > 10 µg/mL
9 | C=C(C)[C@@H]1CC[C@]2(C(=O)O)CC[C@]3(C)[C@H](CC[C@@H]4[C@@]5(C)CC[C@H](O[C@@H]6OC[C@H](O[C@@H]7O[C@H](CO)[C@@H](O)[C@H](O)[C@H]7O)[C@H](O)[C@H]6O[C@@H]6O[C@@H](C)[C@H](O)[C@@H](O)[C@H]6O)C(C)(C)[C@@H]5CC[C@]43C)[C@@H]12 | > 10 µg/mL
